Experimental data of several laboratories.
Target: Ephrin type-A receptor 1 (EPHA1, Homo sapiens, UniProt P21709)
One construct used (P21709 26-976): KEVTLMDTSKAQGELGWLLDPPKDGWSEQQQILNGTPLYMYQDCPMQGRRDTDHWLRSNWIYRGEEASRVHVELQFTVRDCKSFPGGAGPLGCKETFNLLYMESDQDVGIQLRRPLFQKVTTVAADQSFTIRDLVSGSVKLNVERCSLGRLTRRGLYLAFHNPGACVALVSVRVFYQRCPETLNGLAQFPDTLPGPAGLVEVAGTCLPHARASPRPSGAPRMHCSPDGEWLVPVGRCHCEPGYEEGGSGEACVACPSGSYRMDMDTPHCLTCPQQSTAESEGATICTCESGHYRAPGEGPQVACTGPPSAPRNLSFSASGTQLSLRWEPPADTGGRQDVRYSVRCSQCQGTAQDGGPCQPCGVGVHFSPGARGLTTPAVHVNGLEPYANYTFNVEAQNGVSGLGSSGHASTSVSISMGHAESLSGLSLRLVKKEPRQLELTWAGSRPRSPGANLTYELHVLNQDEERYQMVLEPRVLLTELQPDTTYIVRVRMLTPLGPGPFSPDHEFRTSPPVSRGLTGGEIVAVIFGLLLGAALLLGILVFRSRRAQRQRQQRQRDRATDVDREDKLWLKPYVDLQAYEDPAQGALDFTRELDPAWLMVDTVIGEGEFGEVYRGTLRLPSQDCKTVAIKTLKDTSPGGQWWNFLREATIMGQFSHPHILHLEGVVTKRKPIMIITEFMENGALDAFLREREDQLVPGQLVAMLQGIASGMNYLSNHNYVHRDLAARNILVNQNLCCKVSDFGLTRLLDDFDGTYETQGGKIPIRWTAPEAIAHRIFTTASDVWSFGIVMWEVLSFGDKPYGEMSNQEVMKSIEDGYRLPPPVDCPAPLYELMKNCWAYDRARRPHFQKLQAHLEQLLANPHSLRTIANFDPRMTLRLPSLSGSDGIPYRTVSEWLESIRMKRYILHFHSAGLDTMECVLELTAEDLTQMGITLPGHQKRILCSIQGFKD

Compound | read-out | mode | technique | tested at | quantity | result
Cc1ccc(NC(=O)c2ccnc(C(F)(F)F)c2)cc1-c1cc(OCCO)nc(N2CCOCC2)c1 | binding |  | competition with immobilised ligand | 1 µM | remaining binding | 83%
CC(C)S(=O)(=O)c1ccc2nccc(Nc3ccc4sc(C5CCCC5)nc4c3)c2c1 | enzyme activity | inhibitor |  | 1 µM | activity vs control | 100%
CN1CCN(C(=O)c2ccc(NC(=O)Nc3ccc(N(C)c4ccnc(Nc5ccc(CS(C)(=O)=O)cc5)n4)cc3)cc2)CC1 | binding |  | competition with immobilised ligand | 1 µM | remaining binding | 56%
C1=C/COCc2cc(ccc2OCCN2CCCC2)Nc2nccc(n2)-c2cccc(c2)COC/1 | binding |  |  | 0.1 µM | remaining binding | 93%
CC#CC(=O)N1CCC[C@H]1c1nc(-c2ccc(C(=O)Nc3ccccn3)cc2)c2c(N)nccn12 | enzyme activity | inhibitor |  | 1 µM | inhibition | 25%
COc1ccc2oc(-c3ccc4nc(N)oc4c3)c/c(=N\c3ccccc3NC(=O)CCN)c2c1 | binding |  |  | 1 µM | remaining binding | 101%
C=CC(=O)N1CCC([C@@H]2CCNc3c(C(N)=O)c(-c4ccc(Oc5ccccc5)cc4)nn32)CC1 | cell-free assay |  |  | 1 µM | inhibition | 25%
CCCCC(=O)Nc1ccc(-c2ccc3ncn(CCC)c(=O)c3c2)cn1 | binding |  | competition with immobilised ligand | 0.5 µM | remaining binding | 80%
